High-throughput results as filed in PubChem.
KCNQ1 act: potentiates or activates the human KCNQ1 potassium channel; 310,000 compounds, 0.35% hits; B-score at 10 µM; CHO-K1 KCNQ1, thallium flux FluxOR fluorescence; hits give high values; P51787;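 active = fluorescence ratio B-score, a plate-corrected score, at least three library SD, with initial intensity B-score within 5 SD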
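Doses: Single concentration per compound, DMSO matched to controls | Test system: KCNQ1-transfected CHO-K1 cells | Timing: 90 min dye loading and 20 min compound exposure, both at room temperature | Measured by: Kinetic FluxOR thallium fluorescence, 10-s 1-Hz baseline, 110-s post-stimulus read | Medium: Assay buffer with matched DMSO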
KCNK3 block: human KCNK3 channel inhibition, primary screen; 340,000 compounds, 0.84% hits; CHO-KCNK3 thallium flux, FluxOR fluorescence; hits give low values; B-score at 10 µM; O14649;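 active = B-score under library mean minus 4 SD, starting fluorescence ratio at most library mean plus 5 SD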;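 also: more negative B-score means stronger inhibition of thallium flux through KCNK3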
Target sequence (O14649 whole entry, looked up): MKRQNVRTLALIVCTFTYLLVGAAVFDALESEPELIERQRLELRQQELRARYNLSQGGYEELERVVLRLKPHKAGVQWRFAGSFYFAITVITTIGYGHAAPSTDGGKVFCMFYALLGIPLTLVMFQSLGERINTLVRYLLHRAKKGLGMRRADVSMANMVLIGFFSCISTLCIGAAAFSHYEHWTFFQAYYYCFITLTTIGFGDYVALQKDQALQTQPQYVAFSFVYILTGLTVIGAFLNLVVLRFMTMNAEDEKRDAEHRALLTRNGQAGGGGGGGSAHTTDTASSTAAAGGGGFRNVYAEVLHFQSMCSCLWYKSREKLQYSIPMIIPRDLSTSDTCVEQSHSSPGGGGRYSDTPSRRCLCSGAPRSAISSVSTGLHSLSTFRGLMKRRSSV
KCNK9 inh: human KCNK9 channel inhibition; Q9NPC2; HEK293 KCNK9, FluxOR thallium flux fluorescence; hits give low values; B-score at 10 µM; 310,000 compounds, 1.2% hits; AID 488922;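 active = ratio B-score over 3 SD below the library mean, with starting fluorescence within 5 SD of its mean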;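 also: negative B-score means less thallium flux so channel inhibition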
KCNQ1 block: blocks the human KCNQ1 potassium channel; CHO-K1 KCNQ1, FluxOR thallium flux fluorescence; hits give high values; P51787; 310,000 compounds, 1.3% hits; B-score at 10 µM;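 active = compounds whose thallium flux B-score, printed positive for inhibition, exceeds three library SD while starting fluorescence stays within three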;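 also: channel opened by potassium depolarization with thallium stimulus after 20 min compound exposure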
hERG protect: hERG (human) protection from proarrhythmic block | CHO-hERG, FluxOR thallium flux, dofetilide IC70 present | activation (rescue from dofetilide block), less the hit threshold, % at 10 µM | Q12809 | 310,000 compounds, 0.51% hits;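 active = activation above the mean of controls blocked by dofetilide plus 5 SD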;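 also: thallium influx through hERG after potassium depolarization seen as dye fluorescence rise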
KCNQ1 block val: confirmation of human KCNQ1 potassium channel inhibitors; shares compounds with KCNQ1 block; KCNQ1 cell line, FluxOR thallium flux fluorescence; inhibition, % at 10 µM; 1,600 compounds, 93% hits; AID 588353;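 active = primary screen active, with duplicate mean exceeding buffer control mean plus 3 SD of buffer wells, cut at about 28% in these data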
CHO Tl flux: counter-screen for KCNQ1 inhibitors: effect in parental CHO cells; shares compounds with KCNQ1 block; parental CHO-K1, FluxOR thallium flux fluorescence ratio; hits give low values; zero means no signal rise above baseline; fluorescence ratio (Tl flux) at 10 µM; 1,600 compounds, 21% hits; AID 588366;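 active = mean of duplicate thallium-flux fluorescence ratios in parental host cells more than 5 SD below the buffer control mean, cut at about 0.38 in these data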;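 also: ratio is peak minus minimum fluorescence divided by baseline fluorescence; actives read low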
KCNQ1 APC inh: confirmation of human KCNQ1 potassium channel inhibitors by electrophysiology; shares compounds with KCNQ1 block; KCNQ1-CHO cells, automated patch clamp current; calls only at 10 µM; 490 compounds, 20% hits; AID 624120;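 active = KCNQ1 current drop exceeding 3 SD of negative control wells, seen in both duplicate runs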;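 also: steady state current during a 2 s step from -80 to +40 mV; negative values mean current inhibition and positive values mean potentiation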
KCNQ2 inh: rat KCNQ2 inhibition in KCNQ1 inhibitor specificity screen; KCNQ2 cells, FluxOR thallium flux fluorescence; shares compounds with KCNQ1 block; AID 651746; inhibition, % at 10 µM; 1,600 compounds, 71% hits;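 active = mean percent inhibition of the KCNQ2 thallium signal more than 5 SD above the buffer-only control wells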;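 also: KCNQ2 expressed in CHO cells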
KCNQ1-KCNE1 inh: human KCNQ1/KCNE1 inhibition in KCNQ1 specificity screen. shares compounds with KCNQ1 block. KCNQ1/KCNE1 cells, FluxOR thallium flux fluorescence. inhibition, % at 10 µM. 1,600 compounds, 77% hits. AID 652147;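 active = mean percent inhibition of duplicate wells above the buffer-only control mean plus 3 SD of those controls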
Of the large screens only hits and unclear results are named; the others gave an inactive call (follow-up assays come after a bar, where shown). Compounds with a hit are over-represented: about 3.1% of the library has one in this group of screens.

COC(=O)c1ccc(NC(=O)c2ccc(NC(=O)c3ccco3)cc2)cc1	KCNQ1 block 6 | KCNQ1 block val inactive | CHO Tl flux inactive | KCNQ2 inh inactive | KCNQ1-KCNE1 inh 55.0%
Cc1nc2nc(-c3cccs3)cn2nc1C	KCNQ1 block 7 | KCNQ1 block val 104.0 | CHO Tl flux 0.338 | KCNQ2 inh inactive | KCNQ1-KCNE1 inh inactive
COc1ccc(NC(=O)C2Cc3cc(S(=O)(=O)N4CCCCC4)ccc3N2C(C)=O)cc1Cl (centres undefined)	none
CC(C)[C@H](NC(=O)[C@@H]1CSC2c3ccccc3C(=O)N21)C(=O)NCc1ccncc1 (some centres undefined)	none
CC(C)CC(NS(=O)(=O)OCC(Cl)(Cl)Cl)c1ccccc1 (centres undefined)	KCNQ1 block 12 | KCNQ1 block val 55.5 | CHO Tl flux inactive | KCNQ2 inh 65.3% | KCNQ1-KCNE1 inh inactive
O=C(NCc1ccccn1)c1ccc(Cl)c(S(=O)(=O)NCc2ccccc2)c1	none (no result: KCNQ1 act, KCNK9 inh, KCNQ1 block, hERG protect)
COc1ccccc1OCC(=O)NCC1CCCN(Cc2cnn(C(C)C)c2)C1 (centres undefined)	none
NC(=O)c1cc2ccc(O)cc2oc1=NCc1ccccc1	KCNQ1 block 31 | KCNQ1 block val active | CHO Tl flux 0.048 | KCNQ2 inh inactive | KCNQ1-KCNE1 inh inactive
C=CCN(c1nc(C)c(Br)c(OC)n1)S(=O)(=O)c1ccc(C)cc1	KCNQ1 block 7 | KCNQ1 block val 113.0 | CHO Tl flux inactive | KCNQ1 APC inh inactive | KCNQ2 inh 118.0% | KCNQ1-KCNE1 inh 83.0%
CCOC(=O)Cc1c(Sc2ccccc2)c2ccccc2n1C	KCNK9 inh -8.03, KCNQ1 block 7 | KCNQ1 block val 93.5 | CHO Tl flux inactive | KCNQ1 APC inh inactive | KCNQ2 inh 88.0% | KCNQ1-KCNE1 inh 114.5%
Cc1ccc(/C=C/C2=NN(Cc3ccccc3)C(=O)CC2)cc1	none
CCN(CC)CCNS(=O)(=O)c1ccc(C(=O)NN)cc1	none
Oc1ccc(NC(=S)N=Nc2c(O)[nH]c3ccc(Br)cc23)cc1	KCNQ1 block 7 | KCNQ1 block val 108.5 | CHO Tl flux inactive | KCNQ1 APC inh inactive | KCNQ2 inh 75.3% | KCNQ1-KCNE1 inh 158.5%
O=C(NNC(=O)C1CCC1)c1ccc(Cl)cc1	none
O=C1c2cccc3c(O)ccc(c23)C(=O)N1Cc1ccco1	KCNQ1 block 22 | KCNQ1 block val active | CHO Tl flux 0.0105 | KCNQ2 inh inactive | KCNQ1-KCNE1 inh inactive
CCOc1cc(N2CCOCC2)c(OCC)cc1NC(=O)C1CCCC1	none
O=C(Cn1cnc2ccccc2c1=O)N1CCN(c2ccccc2)CC1	KCNQ1 block 7 | KCNQ1 block val inactive | CHO Tl flux inactive | KCNQ2 inh inactive | KCNQ1-KCNE1 inh inactive
CCC(=O)Nc1ccc(NC(=O)CSc2nnnn2C2CCCC2)cc1C	none
Cc1cc(/C=C2/C(=N)N3C(=NC2=O)SN=C3S(C)(=O)=O)c(C)n1-c1ccccc1F	none
Clc1ccc(-c2cc3ccccc3nc2N2CCCC2)cc1	KCNQ1 block 12 | KCNQ1 block val 130.0 | CHO Tl flux inactive | KCNQ1 APC inh inactive | KCNQ2 inh 82.7% | KCNQ1-KCNE1 inh 167.0%
CN(Cc1c(C(=O)N(C)Cc2ccccc2)nc2ccccn12)CC1Cc2ccccc2O1 (centres undefined)	none
Cc1c2ccccc2nc2c(F)c(NCCO)c(F)c(F)c12	KCNQ1 block 6 | KCNQ1 block val 177.5 | CHO Tl flux 0.151 | KCNQ2 inh inactive | KCNQ1-KCNE1 inh inactive
